Measurements from ChEMBL document CHEMBL2331097, “Synthesis of 5,7-disubstituted-4-methyl-7H-pyrrolo[2,3-d]pyrimidin-2-amines as microtubule inhibitors” (Bioorg Med Chem, 2013).
Active and inactive are the calls of the source. The calls are words filed in the database; no cut-off is given here.

Legend:
[1] = Cytotoxicity against mouse JC cells assessed as inhibition of cell survival after 48 hrs by SRB assay; assay type: functional, cell-based
In short: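 JC (CRL-2116) cells kept in RPMI-1640 with L-glutamine, 10% FBS and 50 μg/ml gentamicin at 37 °C, 5% CO₂. Cells were seeded at about 20% confluency and left 24 h to attach, then exposed to a range of concentrations for 48 h. Cells were PBS-washed, fixed in 10% trichloroacetic acid and stained with 0.4% SRB in 1% acetic acid. Dye was dissolved in 10 mM Tris and absorbance read at 570 nm.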

[2] = tested on: JC; test: Modulatory activity at P-gp in mouse JC cells assessed as lowest drug concentration required to increase intracellular [3H]taxol accumulation pretreated for 30 mins prior to [3H]taxol addition measured after 60 mins by liquid scintillation counting analysis; assay type: cell-based
In short: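 JC cells were seeded at about 25% confluency and grown 3–4 days to near confluency. Medium was switched to serum-free, and compounds were preincubated for 30 min at 37 °C. About 0.1 µCi [³H]Taxol (75 Ci/mmol) per well followed, for 60 min at 37 °C. Cells were washed twice with ice-cold PBS and lysed in 1% SDS. Intracellular label was counted by liquid scintillation, and the lowest concentration giving maximal accumulation was recorded.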

[3] = Ratio of compound IC50 to paclitaxel IC50 for mouse JC cells after 48 hrs by SRB assay; assay type: functional

SMILES | IC50 [1] [nM] | LED [2] | Ratio IC50 [3]
COc1cccc(Cn2cc(CCc3cc(OC)c(OC)c(OC)c3)c3c(C)nc(N)nc32)c1 | 1400 | 0.5 µM | –
COc1cc(CCc2cn(Cc3cc(OC)c(OC)c(OC)c3)c3nc(N)nc(C)c23)cc(OC)c1OC | 1000 | inactive | 6.6
COc1ccccc1Cn1cc(CCc2cc(OC)c(OC)c(OC)c2)c2c(C)nc(N)nc21 | 1000 | 2 µM | 6.6
COc1ccc(Sc2cn(Cc3ccccc3)c3nc(N)nc(C)c23)cc1 | 10000 | inactive | –
COc1cc(Cn2cc(CCc3cc(OC)c(OC)c(OC)c3)c3c(C)nc(N)nc32)cc(OC)c1 | 3000 | 1.5 µM | –
Cc1nc(N)nc2c1c(Sc1ccccc1)cn2Cc1ccccc1 | 4000 | inactive | –
Cc1nc(N)nc2c1c(Sc1ccc(Cl)cc1)cn2Cc1ccccc1 | 7500 | inactive | –
